The results in this text go back to ChEMBL document CHEMBL3352185, “Design, synthesis, and antibacterial properties of dual-ligand inhibitors of acetyl-CoA carboxylase” (2014).

Assay [1] relates to Enterococcus faecalis. Nature of the assay: Antibacterial activity against wild type Enterococcus faecalis ATCC 29212 after 18 to 24 hrs by two-fold broth microdilution method. The class given is functional. The essentials: (§1)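 MICs were determined by CLSI broth microdilution in cation-adjusted Mueller Hinton (MHII) broth. Organisms were first streaked on agar and grown overnight at 35 °C. Compounds were dissolved in 100% DMSO and tested as 2-fold serial dilutions. A standardized inoculum was incubated with compound for 18−24 h at 35 °C. The norA strain is an otherwise isogenic S. aureus carrying a gain-of-function NorA mutation.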
For orientation: In broth dilution the organism is exposed to a series of concentrations in liquid medium.

Assay [2] concerns Escherichia coli. Nature of the assay: Antibacterial activity against Escherichia coli D21 IpxC101/tolC deletion mutant after 18 to 24 hrs by two-fold broth microdilution method. The class given is functional. The gist of the method: (§2)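 CLSI broth microdilution in cation-adjusted Mueller Hinton (MHII) broth. Strains streaked on agar and grown overnight at 35 °C. […] Value is the MIC.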

The test system of assay [3] is Escherichia coli. Nature of the assay: Antibacterial activity against Escherichia coli D21 IpxC101 deletion mutant after 18 to 24 hrs by two-fold broth microdilution method. The class given is functional. The essentials:
as §2

The test system of assay [4] is Escherichia coli. Nature of the assay: Antibacterial activity against moiramide-resistant Escherichia coli D21 tolC deletion mutant after 18 to 24 hrs by two-fold broth microdilution method. The class given is functional. The essentials: as §2
Assay [5] concerns Escherichia coli. Kind of assay: Antibacterial activity against Escherichia coli D21 tolC deletion mutant after 18 to 24 hrs by two-fold broth microdilution method. It counts as functional. The essentials:
as §2

Assay [6] concerns Staphylococcus aureus. Nature of the assay: microbe, parasite or virus in culture. The settings on record: ATCC 29213.
In assay [7] the test system is Staphylococcus aureus. Nature of the assay: microbe, parasite or virus in culture. The conditions noted are these: ATCC 29213. The source holds these as a separate data set.
The test system of assay [8] is Pseudomonas aeruginosa. Nature of the assay: Antibacterial activity against Pseudomonas aeruginosa PAO1 mexAB/mexCD/mexXY/mexHI/opmH deletion mutant after 18 to 24 hrs by two-fold broth microdilution method.
For assay [9], the system named is Pseudomonas aeruginosa. Kind of assay: Antibacterial activity against wild type Pseudomonas aeruginosa PAO1 after 18 to 24 hrs by two-fold broth microdilution method. It counts as functional. The essentials: as §2
For assay [10], the system named is Staphylococcus epidermidis. Kind of assay: Antibacterial activity against wild type Staphylococcus epidermidis ATCC 35984 after 18 to 24 hrs by two-fold broth microdilution method. It counts as functional. The essentials: as §1
The subject of assay [11] is Escherichia coli. Nature of the assay: Antibacterial activity against wild type Escherichia coli D21 after 18 to 24 hrs by two-fold broth microdilution method. The class given is functional. The essentials:
as §2

The test system of assay [12] is Staphylococcus aureus. Kind of assay: Antibacterial activity against moiramide-resistant Staphylococcus aureus ATCC 29213 after 18 to 24 hrs by two-fold broth microdilution method. It counts as functional. The gist of the method: as §2
The test system of assay [13] is Escherichia coli. Kind of assay: Ratio of MPC for Escherichia coli D21 tolC deletion mutant to MIC for Escherichia coli D21 tolC deletion mutant. It counts as functional. The gist of the method: (§3)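 Single-step selection on MHII agar: compound added to molten agar cooled to 55 °C, at 2-fold increasing concentrations. Overnight MHII broth culture of E. coli tolC concentrated by centrifugation; 4 × 10^9 CFU plated per plate, CFU counted by serial dilution. Plates monitored for resistant colonies. MPC is the lowest consecutive concentration fully suppressing resistant mutants. Ratio is MPC to broth microdilution MIC.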

In assay [14] the test system is Escherichia coli. Nature of the assay: Selectivity ratio of MIC for moiramide-resistant Escherichia coli D21 tolC deletion mutant to MIC for Escherichia coli D21 tolC deletion mutant. It counts as functional.
Assay [15] deals with Escherichia coli. Nature of the assay: Competitive inhibition of Escherichia coli acetyl-CoA carboxylase using acetyl-CoA as substrate in presence of ATP. The essentials: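 ACC holoenzyme activity was measured with a pyruvate kinase/lactate dehydrogenase coupled assay. Mix: 0.5 mM phosphoenolpyruvate, 0.2 mM NADH, 20 mM MgCl2, 15 mM bicarbonate, 100 mM HEPES pH 8.0. ATP was fixed at 5 μM, acetyl-CoA was varied from 50 to 1000 μM, and inhibitor was used at fixed increasing concentrations. Initial velocities were fitted to a competitive equation to give Kis.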

Assay [16] deals with Staphylococcus aureus. Kind of assay: Selectivity ratio of MIC for moiramide-resistant Staphylococcus aureus ATCC 29213 to MIC for Staphylococcus aureus ATCC 29213. It counts as functional.
Assay [17] relates to Escherichia coli. Nature of the assay: Antibacterial activity against Escherichia coli D21 tolC deletion mutant assessed as mutant prevention concentration after 18 to 24 hrs by two-fold broth microdilution method. The class given is functional. The gist of the method: as §3
In assay [18] the test system is Escherichia coli. Kind of assay: Inhibition of Escherichia coli acetyl-CoA carboxylase. The essentials: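 Purified ACC complex was assayed by PK/LDH-coupled NADH oxidation in 100 mM HEPES pH 8.0, with 20 mM MgCl2 and 15 mM bicarbonate. One series varied ATP (0.8–56 μM) at 0.2 mM acetyl-CoA; the other varied acetyl-CoA (50–1000 μM) at 5 μM ATP. Each series was run at fixed increasing inhibitor levels. Kis and Kii came from fits to competitive or noncompetitive rate equations.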

For assay [19], the system named is Escherichia coli. Nature of the assay: Non competitive inhibition of Escherichia coli acetyl-CoA carboxylase using acetyl-CoA as substrate in presence of ATP.
In assay [20] the test system is Escherichia coli. Kind of assay: Antibacterial activity against Escherichia coli JM109 at 1 to 100 uM after 4 hrs by UV-Vis spectrophotometry. It counts as functional, organism-based. The gist of the method:
(§4)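 E. coli JM109 was grown overnight in LB at 37 °C, then diluted into fresh LB tubes. Tubes received compound from a DMSO stock at final 1, 10, 50 or 100 μM, with or without polymyxin B nonapeptide at final 0.5, 1, 5 or 10 μg/mL. Tubes were incubated 4 h at 37 °C and growth was read as absorbance at 600 nm.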

Assay [21] relates to Escherichia coli. Kind of assay: Antibacterial activity against Escherichia coli JM109 at 1 to 100 uM after 4 hrs by UV-Vis spectrophotometry in presence of PBMN. The class given is functional, organism-based. The essentials: as §4
The subject of assay [22] is Escherichia coli. Nature of the assay: Competitive inhibition of Escherichia coli biotin carboxylase.

Converted amounts (≈) assume the structure as drawn. The source made the active and inactive calls. No cut-off for these calls is given here.

Turning to `NC[C@H]1O[C@H](O[C@H]2[C@H](O)[C@@H](O[C@H]3O[C@H](CO)[C@@H](O)[C@H](N)[C@H]3O)[C@H](N)C[C@@H]2N)[C@H](O)[C@@H](O)[C@@H]1O` [KANAMYCIN], the MIC in [1] was 31 mg/L (≈ 64 µM); in assay [2] it was 0.5 mg/L (≈ 1.03 µM); in assay [3] it was 1 mg/L (≈ 2.06 µM); in assay [4] it was 0.5 mg/L (≈ 1.03 µM); in [5] (Escherichia coli, D21), 2 mg/L (≈ 4.13 µM); in [6], 4 mg/L (≈ 8.26 µM). Moreover, the MIC in [7] was 4 mg/L (≈ 8.26 µM); in [8], 64 mg/L (≈ 132 µM); in assay [9] it was 128 mg/L (≈ 264 µM); in assay [10], more than 128 mg/L; in assay [11], 2 mg/L (≈ 4.13 µM); in assay [12] it was 2 mg/L (≈ 4.13 µM).
On to `C/C=C/C=C/C(=O)N[C@@H](CC(=O)N[C@H](C(=O)[C@@H]1C(=O)NC(=O)[C@H]1C)C(C)C)c1ccccc1`, for which the Ratio turned out to be 32 in [13], 8 in assay [14] and 8 in assay [16]. Further, the MIC in [1] came out at 8 mg/L (≈ 17.6 µM); in assay [2] it was 0.5 mg/L (≈ 1.1 µM); in assay [3], 4 mg/L (≈ 8.82 µM); in [4], 4 mg/L (≈ 8.82 µM); in assay [5] (Escherichia coli, D21) it was 0.5 mg/L (≈ 1.1 µM); in assay [6], 1 mg/L (≈ 2.2 µM). Moreover, the MIC in assay [7] was 4 mg/L (≈ 8.82 µM); in assay [8], 8 mg/L (≈ 17.6 µM); in assay [9] it was more than 64 mg/L; in assay [10] it was 0.24 mg/L (≈ 0.529 µM); in [11] it was more than 64 mg/L; in assay [12], 8 mg/L (≈ 17.6 µM). Also, the Kis in assay [15] worked out at 7.9 nM. Besides, the Activity in assay [17] amounted to 16 mg/L. In [18], this compound came in with an INH of 5 nM.
Consider `CC(C)[C@H](NC(=O)C[C@H](NC(=O)CCCCCCCCCCCCCCCOc1ccc(CN(Cc2ccccc2)C(=O)c2cnc(N)o2)cc1)c1ccccc1)C(=O)[C@@H]1C(=O)NC(=O)[C@H]1C`, for which the MIC in assay [1], in [6], in assay [7], in [9], in assay [10] and in [11] was more than 64 mg/L in each case. Also, the Kis in [15] came to 5.2 nM; in assay [19] it was 28.7 nM. In addition, in [19], the Kii was 33.7 nM. Besides, the outcome in assay [20] was inactive. Moreover, in assay [21], the result was Active.
Turning to `O=C(N[C@H](CO)[C@H](O)c1ccc([N+](=O)[O-])cc1)C(Cl)Cl` [CHLORAMPHENICOL], the MIC in assay [1] stood at 8 mg/L (≈ 24.8 µM); in assay [2], 1 mg/L (≈ 3.09 µM); in assay [3], 4 mg/L (≈ 12.4 µM); in assay [5] (Escherichia coli, D21), 1 mg/L (≈ 3.09 µM); in assay [6], 8 mg/L (≈ 24.8 µM); in assay [7], 8 mg/L (≈ 24.8 µM). The MIC was 2 mg/L (≈ 6.19 µM) in assay [8], more than 64 mg/L in assay [9], 8 mg/L (≈ 24.8 µM) in [10] and 8 mg/L (≈ 24.8 µM) in [11].
Regarding `Nc1ncc(C(=O)N(Cc2ccccc2)Cc2ccccc2)o1`, in assay [13], the Ratio is more than 8. In addition, the MIC in [1] was more than 64 mg/L; in [2] it was 16 mg/L (≈ 52.1 µM); in [4], 8 mg/L (≈ 26 µM); in assay [5] (Escherichia coli, D21), 16 mg/L (≈ 52.1 µM); in assay [6], more than 64 mg/L; in assay [7] it was more than 64 mg/L. Also, the MIC in assay [9], in assay [10] and in assay [11] was more than 64 mg/L throughout. For the same compound, the Kii in assay [19] came to 900 nM. Besides, the Kis was determined as 400 nM in assay [19] and 0.8 µM in [22]. The Activity in assay [17] is given as more than 128 mg/L.
Regarding `CC(C)[C@H](NC(=O)C[C@H](NC(=O)CCCCCCCOc1ccc(CN(Cc2ccccc2)C(=O)c2cnc(N)o2)cc1)c1ccccc1)C(=O)[C@@H]1C(=O)NC(=O)[C@H]1C`, in [13], the Ratio was found to be 8. Also, the MIC was 4 mg/L (≈ 4.96 µM) in [1]; 4 mg/L (≈ 4.96 µM) in assay [2]; 16 mg/L (≈ 19.8 µM) in assay [4]; 8 mg/L (≈ 9.91 µM) in assay [5] (Escherichia coli, D21); 4 mg/L (≈ 4.96 µM) in assay [6]; 4 mg/L (≈ 4.96 µM) in assay [7]. Also, the MIC in [9] is more than 64 mg/L; in assay [10], 1 mg/L (≈ 1.24 µM); in assay [11] it was more than 64 mg/L; in assay [12] it was more than 64 mg/L. For the same compound, the Kis in assay [15] is 5.5 nM; in [19] it was 16.9 nM. Also, the Kii in assay [19] was 9.6 nM. Further, the Activity in assay [17] is on record as 64 mg/L.
For the compound `CO[C@H]1/C=C/O[C@@]2(C)Oc3c(C)c(O)c4c(O)c(c(/C=N/N5CCN(C)CC5)c(O)c4c3C2=O)NC(=O)/C(C)=C\C=C\[C@H](C)[C@H](O)[C@@H](C)[C@@H](O)[C@@H](C)[C@H](OC(C)=O)[C@@H]1C` [RIFAMPIN], the Ratio in assay [13] is on record as more than 8. Besides, the MIC in assay [1] is 0.5 mg/L (≈ 0.608 µM); in assay [2], 0.5 mg/L (≈ 0.608 µM); in assay [3], 0.06 mg/L (≈ 0.0729 µM); in assay [5] (Escherichia coli, D21), 8 mg/L (≈ 9.72 µM); in assay [6] it was not above 0.03 mg/L; in assay [7], not above 0.03 mg/L. For the same compound, the MIC in assay [8] was 31 mg/L (≈ 37.7 µM); in assay [9], 31 mg/L (≈ 37.7 µM); in [10], not above 0.03 mg/L; in [11], 31 mg/L (≈ 37.7 µM). Moreover, the Activity in [5] and in [17] was more than 64 mg/L in each case.
As to GENTAMICIN, the MIC was 8 mg/L in assay [1]; less than 0.03 mg/L in assay [2]; 0.12 mg/L in assay [3]; 0.24 mg/L in [5]; 2 mg/L in assay [9]; 8 mg/L in assay [10]. The compound also yielded an MIC in [11] of 0.1 mg/L.
